Experimental data reported in paper PMC4002122 (Chemical Research in Toxicology, 2014).
Marks after values point to notes of the source that are not given here.

Key:
Type in all cases: in vitro ADME
UGT1A1 = target: T1, UGT1A1 (Homo sapiens, UniProt P22309); assay: Steady state kinetics of glucuronidation by recombinant UGT1A1
T1 sequence (P22309 26-533): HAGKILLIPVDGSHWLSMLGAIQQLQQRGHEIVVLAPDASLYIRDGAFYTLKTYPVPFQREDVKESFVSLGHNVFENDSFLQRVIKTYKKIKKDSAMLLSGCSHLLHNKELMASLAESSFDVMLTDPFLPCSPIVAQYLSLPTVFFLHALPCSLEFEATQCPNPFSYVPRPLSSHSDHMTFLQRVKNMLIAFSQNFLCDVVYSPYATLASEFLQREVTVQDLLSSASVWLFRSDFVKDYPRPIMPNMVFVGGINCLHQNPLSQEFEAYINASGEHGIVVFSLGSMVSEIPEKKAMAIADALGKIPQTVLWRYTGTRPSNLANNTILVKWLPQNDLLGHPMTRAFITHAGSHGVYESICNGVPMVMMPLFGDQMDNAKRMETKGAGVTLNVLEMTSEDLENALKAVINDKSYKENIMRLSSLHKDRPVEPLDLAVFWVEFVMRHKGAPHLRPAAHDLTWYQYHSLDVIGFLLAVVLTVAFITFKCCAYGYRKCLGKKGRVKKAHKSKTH

UGT1A10 = target: T2, UGT1A10 (Homo sapiens, UniProt Q9HAW8); assay: Screening of recombinant UGT1A10 for glucuronidation activity; conditions: 250 μM substrate, 5 μg protein, 60 min, 37 °C
T2 sequence (Q9HAW8 26-530): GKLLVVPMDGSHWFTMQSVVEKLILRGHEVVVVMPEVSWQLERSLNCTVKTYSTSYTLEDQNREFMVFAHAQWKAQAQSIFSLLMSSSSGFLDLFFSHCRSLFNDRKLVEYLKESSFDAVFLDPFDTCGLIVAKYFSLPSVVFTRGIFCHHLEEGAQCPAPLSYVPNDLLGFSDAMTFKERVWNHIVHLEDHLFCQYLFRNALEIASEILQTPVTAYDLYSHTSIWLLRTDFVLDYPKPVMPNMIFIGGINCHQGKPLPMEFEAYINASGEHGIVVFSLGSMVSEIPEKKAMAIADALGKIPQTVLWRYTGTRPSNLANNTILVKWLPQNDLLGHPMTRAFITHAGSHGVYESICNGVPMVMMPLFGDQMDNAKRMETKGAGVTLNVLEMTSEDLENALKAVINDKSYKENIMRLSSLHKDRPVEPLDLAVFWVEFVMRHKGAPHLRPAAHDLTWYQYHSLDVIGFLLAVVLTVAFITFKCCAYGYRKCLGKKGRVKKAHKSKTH
Procedure, shortened: (§1)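 UGT1A1, 1A3, 1A4 and 1A6–1A10 were His-tagged and expressed in baculovirus-infected Sf9 cells; UGT2B4, 2B7, 2B15 and 2B17 were commercial membranes run per supplier protocol. 5 μg membrane protein with 250 μM substrate, 2 mM UDP-GlcUA, Tris–HCl pH 7.4, MgCl2, saccharolactone, 2% DMSO; 37 °C, 60 min; no-substrate controls. Products measured by HPLC-UV/vis; β-glucuronidase hydrolysis separated O- from carboxyl glucuronides.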

UGT1A6 = target: T3, UGT1A6 (Homo sapiens, UniProt P19224); assay: Screening of recombinant UGT1A6 for glucuronidation activity; conditions: 250 μM substrate, 5 μg protein, 60 min, 37 °C
T3 sequence (P19224 27-532): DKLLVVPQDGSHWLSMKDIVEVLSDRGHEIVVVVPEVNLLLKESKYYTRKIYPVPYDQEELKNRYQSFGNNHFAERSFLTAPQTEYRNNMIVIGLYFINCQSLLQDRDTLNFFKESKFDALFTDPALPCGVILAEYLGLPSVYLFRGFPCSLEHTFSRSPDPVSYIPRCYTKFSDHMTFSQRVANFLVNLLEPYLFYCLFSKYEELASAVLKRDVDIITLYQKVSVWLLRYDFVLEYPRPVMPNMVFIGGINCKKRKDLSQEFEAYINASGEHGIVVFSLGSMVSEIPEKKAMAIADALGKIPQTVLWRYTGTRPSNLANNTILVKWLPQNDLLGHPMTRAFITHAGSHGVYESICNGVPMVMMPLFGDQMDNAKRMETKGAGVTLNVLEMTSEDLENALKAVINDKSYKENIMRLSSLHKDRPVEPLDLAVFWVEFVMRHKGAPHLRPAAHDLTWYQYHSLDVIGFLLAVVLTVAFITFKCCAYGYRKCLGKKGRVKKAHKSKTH
Procedure, shortened: as §1

UGT1A4 = target: T4, UGT1A4 (Homo sapiens, UniProt P22310); assay: Screening of recombinant UGT1A4 for glucuronidation activity; conditions: 250 μM substrate, 5 μg protein, 60 min, 37 °C
T4 sequence (P22310 29-534): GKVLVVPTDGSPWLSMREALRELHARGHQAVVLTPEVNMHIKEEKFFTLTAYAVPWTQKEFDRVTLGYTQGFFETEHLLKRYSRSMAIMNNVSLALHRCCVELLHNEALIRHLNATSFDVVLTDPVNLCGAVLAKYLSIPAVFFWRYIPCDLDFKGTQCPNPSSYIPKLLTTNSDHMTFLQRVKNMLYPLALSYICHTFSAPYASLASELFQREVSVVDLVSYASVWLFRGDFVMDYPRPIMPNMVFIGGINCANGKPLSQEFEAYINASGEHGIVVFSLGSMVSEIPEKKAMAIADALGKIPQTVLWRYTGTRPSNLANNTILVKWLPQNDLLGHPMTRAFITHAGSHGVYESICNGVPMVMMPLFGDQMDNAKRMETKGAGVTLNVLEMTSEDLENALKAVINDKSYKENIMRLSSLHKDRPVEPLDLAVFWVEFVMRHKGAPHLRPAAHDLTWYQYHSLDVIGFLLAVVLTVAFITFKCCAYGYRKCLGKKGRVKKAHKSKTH
Procedure, shortened: as §1

UGT2B17 = target: T5, UGT2B17 (Homo sapiens, UniProt O75795); assay: Screening of recombinant UGT2B17 for glucuronidation activity; conditions: 250 μM substrate, 5 μg protein, 60 min, 37 °C
T5 sequence (O75795 24-530): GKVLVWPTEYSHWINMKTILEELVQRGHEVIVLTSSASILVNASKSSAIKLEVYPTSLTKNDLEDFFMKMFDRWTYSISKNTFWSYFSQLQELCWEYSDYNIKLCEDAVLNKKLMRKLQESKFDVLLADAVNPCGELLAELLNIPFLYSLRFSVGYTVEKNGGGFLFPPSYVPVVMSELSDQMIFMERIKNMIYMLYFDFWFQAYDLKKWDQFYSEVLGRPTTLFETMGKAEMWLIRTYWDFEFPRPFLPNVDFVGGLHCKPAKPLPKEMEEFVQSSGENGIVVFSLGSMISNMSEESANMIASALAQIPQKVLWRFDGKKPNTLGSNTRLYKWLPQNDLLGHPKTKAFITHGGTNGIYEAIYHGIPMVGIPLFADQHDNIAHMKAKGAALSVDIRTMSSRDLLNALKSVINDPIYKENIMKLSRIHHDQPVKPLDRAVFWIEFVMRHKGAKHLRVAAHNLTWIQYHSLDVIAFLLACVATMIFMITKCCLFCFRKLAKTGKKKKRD
Procedure, shortened: as §1

In the case of `COc1ccc(/C=C(/C(=O)O)c2cc(OC)c(OC)c(OC)c2)cc1O` [NI-12a, (E)-3-(3-hydroxy-4-methoxyphenyl)-2-(3,4,5-trimethoxyphenyl)acrylic acid], the NI-12a-COO-gluc formation (UGT1A1; COO-glucuronide) was “too low to be assessed”, the NI-12a-O-gluc formation (UGT1A1; O-glucuronide) was “not produced” and the “glucuronidation activity (glucuronide formed)” value (from here on “glucuronidation activity”) (UGT1A10) was “only the hydroxyl metabolite”. The “glucuronidation activity” value (UGT1A6) was “not active” and the “glucuronidation activity” value (UGT1A4) was “not active”.

For `COc1ccc(C=Cc2cc(OC)cc(OC)c2/C=N/O)cc1` [NI-ST-05, (E)-2,4-dimethoxy-6-(4-methoxystyryl)benzaldehyde oxime], the “glucuronidation activity” value (UGT2B17) was “inactive”, the kinetic model (UGT1A1; NI-ST-05–N–O-gluc formation, estimated based on an incomplete data set) was “M–M ^b” and the Vmax (UGT1A1; NI-ST-05–N–O-gluc formation, estimated based on an incomplete data set, assuming M–M kinetics) was 0.21 ± 0.02 ^b nmol/mg/min. For the same compound, the “glucuronidation activity” value (UGT1A10) was “catalyzed the formation of the C=N–O-glucuronide”, the “glucuronidation activity” value (UGT1A6) was “inactive” and the “glucuronidation activity” value (UGT1A4) was “inactive”.

For `COc1cc(/C=C/c2cc([N+](=O)[O-])c(O)c([N+](=O)[O-])c2)cc(OC)c1` [DNR-1, (E)-4-(3,5-dimethoxystyryl)-2,6-dinitrophenol], the “glucuronidation activity” value (UGT2B17) was “No activity”, the “glucuronidation activity” value (UGT1A10) was “No activity” and the “glucuronidation activity” value (UGT1A6) was “No activity”. The “glucuronidation activity” value (UGT1A4) was “No activity”.
